Results taken from ChEMBL document CHEMBL4665803, “Discovery of Covalent Inhibitors Targeting the Transcriptional Enhanced Associate Domain Central Pocket” (J Med Chem, 2020).
Activity calls are given as the source filed them. No cut-off for these calls is given here.

How the values were obtained:
[1] = target: T1, Transcriptional enhancer factor TEF-3 (Homo sapiens, UniProt Q15561); assay: (§1) Binding affinity to nonacylated N-terminal His6-tagged human TEAD4 (217 to 434 residues) expressed in Escherichia coli BL21-CodonPlus (DE3)-RIPL cells assessed as inhibition of protein-FAM-YAP (50 to 100 residues) interaction preincubated for 10 mins followed by FAM YAP addition and measured after 1 hr by fluorescence assay
T1 sequence (Q15561 whole entry, the tested form may be a part): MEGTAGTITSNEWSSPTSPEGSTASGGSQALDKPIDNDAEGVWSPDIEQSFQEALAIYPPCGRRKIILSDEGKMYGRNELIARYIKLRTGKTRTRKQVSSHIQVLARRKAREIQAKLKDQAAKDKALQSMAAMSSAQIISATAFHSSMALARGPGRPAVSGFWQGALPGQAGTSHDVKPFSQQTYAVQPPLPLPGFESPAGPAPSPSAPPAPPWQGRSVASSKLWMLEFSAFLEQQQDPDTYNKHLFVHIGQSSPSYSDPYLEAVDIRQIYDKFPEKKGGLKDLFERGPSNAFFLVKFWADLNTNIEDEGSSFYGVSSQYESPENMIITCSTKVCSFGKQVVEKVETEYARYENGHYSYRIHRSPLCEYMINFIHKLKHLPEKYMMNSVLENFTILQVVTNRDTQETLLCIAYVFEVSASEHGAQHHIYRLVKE
Procedure, shortened: (§2)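 FP competition in PBS pH 7.5: serially diluted compound preincubated 10 min at room temperature with TEAD4 protein, then FAM-YAP50–100 added; shaken 1 h at room temperature, FP read at Ex/Em 485/535 nm. Final FAM/protein: nonacylated hTEAD4 2 nM/5 nM; acylated hTEAD4 3 nM/15 nM. Compound stocks 10 mM in DMSO. IC50 from curve fitting.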

[2] = target: T1, Transcriptional enhancer factor TEF-3; assay: Inhibition of CPM binding to N-terminal His6-tagged human TEAD4 (217 to 434 residues) expressed in Escherichia coli BL21-CodonPlus (DE3)-RIPL cells preincubated for 10 mins followed by CPM addition and measured after 1 hr by fluorescence assay; settings: read-out: IC50(app)
Mus musculus [3] = species on record: Mus musculus; assay: Binding affinity to N-terminal His6-tagged mouse TEAD4 Cys360Ser mutant assessed as inhibition of protein-FAM-YAP (50 to 100 residues) interaction preincubated for 10 mins followed by FAM YAP addition and measured after 1 hr by fluorescence assay; settings: time 70.0 min
Procedure, shortened: (§3)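 FP competition in PBS pH 7.5 with mTEAD4 Cys360Ser or Cys360Ala mutant: serially diluted compound preincubated 10 min at room temperature with protein, then FAM-YAP50–100 added (final 10 nM FAM / 50 nM protein for each mutant); shaken 1 h at room temperature, FP read at Ex/Em 485/535 nm.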

[4] = target: T1, Transcriptional enhancer factor TEF-3; assay: Binding affinity to TEAD4 in human HCT-116 cells assessed as change in melting temperature at 50 uM after 10 mins by […]; format: cell-based
Procedure, shortened: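 CETSA in HCT116 lysates (PBS, 0.04% NP-40, freeze–thaw lysis, 100,000g clearing; 1 mg/mL protein): compound at 50 μM or DMSO for 10 min at room temperature, aliquots heated across a temperature range, recentrifuged 100,000g at 4 °C for 25 min. Soluble TEAD4 detected by immunoblot with anti-TEAD4 antibody; melting temperature from turning point of fitted curves.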

[5] = target: T1, Transcriptional enhancer factor TEF-3; assay: Inhibition of FITC-labeled palmitate tracer binding to N-terminal His6-tagged human TEAD4 (217 to 434 residues) expressed in Escherichia coli BL21-CodonPlus (DE3)-RIPL cells preincubated for 10 mins followed by FITC-labeled palmitate tracer addition and measured after 1 hr by fluorescence assay
Procedure, shortened: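 FP competition in 25 mM HEPES, 150 mM NaCl, pH 6.5: serially diluted compound preincubated 10 min at room temperature with nonacylated hTEAD4, then FITC-palmitate tracer added (final 50 nM protein, 10 nM tracer); shaken 1 h at room temperature, FP at Ex/Em 485/535 nm. Tracer Kd from saturation binding.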

[6] = target: Transcriptional enhancer factor TEF-1 (Homo sapiens, UniProt P28347); assay: Inhibition of CPM binding to nonacylated N-terminal His6/GST-tagged human TEAD1 (209 to 426 residues) expressed in Escherichia coli BL21-CodonPlus (DE3)-RIPL cells preincubated for 10 mins followed by CPM addition and measured after 1 hr by fluorescence assay
Transcriptional enhancer factor TEF-1, sequence (P28347 whole entry, the tested form may be a part): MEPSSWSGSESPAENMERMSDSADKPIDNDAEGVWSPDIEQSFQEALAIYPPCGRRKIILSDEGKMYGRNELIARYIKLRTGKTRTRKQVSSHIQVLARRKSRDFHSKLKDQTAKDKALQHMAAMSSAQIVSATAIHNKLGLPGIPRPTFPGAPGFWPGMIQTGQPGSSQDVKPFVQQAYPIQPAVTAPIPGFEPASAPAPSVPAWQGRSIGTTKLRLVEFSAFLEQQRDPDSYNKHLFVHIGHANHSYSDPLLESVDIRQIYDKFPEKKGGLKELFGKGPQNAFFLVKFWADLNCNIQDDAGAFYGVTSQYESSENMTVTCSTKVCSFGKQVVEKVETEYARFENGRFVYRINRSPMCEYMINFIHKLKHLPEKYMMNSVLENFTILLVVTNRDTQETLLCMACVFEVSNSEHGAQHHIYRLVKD

Mus musculus [7] = species on record: Mus musculus; assay: Binding affinity to N-terminal His6/MBP-tagged mouse TEAD4 (209 to 427 residues) Cys360Ala mutant expressed in Escherichia coli BL21-CodonPlus (DE3)-RIPL cells assessed as inhibition of protein-FAM-YAP (50 to 100 residues) interaction preincubated for 10 mins followed by FAM YAP addition and measured after 1 hr by fluorescence assay; settings: time 70.0 min; procedure, shortened: as §3
[8] = target: T1, Transcriptional enhancer factor TEF-3; assay: Binding affinity to nonacylated N-terminal His6-tagged human TEAD4 (217 to 434 residues) expressed in Escherichia coli BL21-CodonPlus (DE3)-RIPL cells assessed as melting temperature at 80 uM after 10 mins by SYPRO orange dye-based differential scanning fluorimetry method (reference value: 41 degreeC)
[9] = target: Transcriptional enhancer factor TEF-3 (Mus musculus) (UniProt Q62296); assay: Binding affinity to nonacylated mouse TEAD4 assessed as line broadening at Phe386 residue at 0.5 mM by 1H-15N HSQC spectra analysis
Transcriptional enhancer factor TEF-3 (Mus musculus), sequence (Q62296 whole entry, the tested form may be a part): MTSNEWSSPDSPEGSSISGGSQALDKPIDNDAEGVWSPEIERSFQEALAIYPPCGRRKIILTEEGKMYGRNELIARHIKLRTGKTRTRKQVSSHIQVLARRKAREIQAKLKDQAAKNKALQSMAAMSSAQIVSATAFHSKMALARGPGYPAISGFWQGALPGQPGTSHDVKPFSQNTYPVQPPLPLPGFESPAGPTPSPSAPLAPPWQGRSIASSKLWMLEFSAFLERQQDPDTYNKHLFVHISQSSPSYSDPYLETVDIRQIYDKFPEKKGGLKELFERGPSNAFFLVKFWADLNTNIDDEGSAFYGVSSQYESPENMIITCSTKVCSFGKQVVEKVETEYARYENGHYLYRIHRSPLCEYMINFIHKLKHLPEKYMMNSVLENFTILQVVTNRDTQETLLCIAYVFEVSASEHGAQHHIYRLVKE
Procedure, shortened: (§4)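 1H–15N HSQC of 13C/15N-labeled mTEAD4, deacylated with hydroxylamine; spectra with DMSO or compound (0.5 mM) recorded at 37 °C on a 600 MHz cryoprobe instrument in 20 mM HEPES pH 7.3, 150 mM NaCl, 1 mM DTT; spectra overlaid.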

[10] = target: T1, Transcriptional enhancer factor TEF-3; assay: Inhibition of FITC-labeled palmitate tracer binding to N-terminal His6-tagged human TEAD4 (217 to 434 residues) expressed in Escherichia coli BL21-CodonPlus (DE3)-RIPL cells assessed as ratio of Kinact to Ki measured after 1 to 24 hrs by fluorescence assay; settings: time hrs 1-24
[11] = target: T1, Transcriptional enhancer factor TEF-3; assay: Inhibition of CPM binding to nonacylated N-terminal His6-tagged human TEAD4 (217 to 434 residues) expressed in Escherichia coli BL21-CodonPlus (DE3)-RIPL cells assessed as ratio of Kinact to Ki measured after 1 to 24 hrs by fluorescence assay; settings: time hrs 1-24
[12] = target: T1, Transcriptional enhancer factor TEF-3; assay: Inhibition of TEAD4 in HEK293 cells assessed as reduction in ANKRD1 mRNA expression at 1 uM measured after 6 hrs by SYBR green dye based RT-PCR analysis relative to control; format: cell-based
Procedure, shortened: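 HEK293 cells treated with DMSO or compound for 6 h; ANKRD1 mRNA measured by RT-qPCR relative to the DMSO control.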

[13] = target: T1, Transcriptional enhancer factor TEF-3; assay: Binding affinity to nonacylated N-terminal His6-tagged human TEAD4 (217 to 434 residues) expressed in Escherichia coli BL21-CodonPlus (DE3)-RIPL cells at 8 equiv after 1 hr by ESI-MS spectrophotometric analysis
Procedure, shortened: (§5)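 Whole-protein ESI–MS: 1 μM hTEAD4 incubated 1 h at room temperature with 8 equiv compound in 25 mM HEPES, 150 mM NaCl, pH 6.5; centrifuged, injected via online desalting column to UPLC-MS; masses deconvoluted to detect adducts.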

[14] = target: T1, Transcriptional enhancer factor TEF-3; assay: Inhibition of CPM binding to N-terminal His6-tagged human TEAD4 (217 to 434 residues) expressed in Escherichia coli BL21-CodonPlus (DE3)-RIPL cells at 12.5 uM preincubated for 10 mins followed by CPM addition and measured after 1 hr by fluorescence assay relative to control; settings: time 70.0 min
[15] = target: T1, Transcriptional enhancer factor TEF-3; assay: Reversible inhibition of CPM binding to nonacylated N-terminal His6-tagged human TEAD4 (217 to 434 residues) expressed in Escherichia coli BL21-CodonPlus (DE3)-RIPL cells measured after 1 to 24 hrs by fluorescence assay
[16] = target: Transcriptional enhancer factor TEF-3 (Mus musculus) (UniProt Q62296); assay: Binding affinity to nonacylated mouse TEAD4 assessed as line broadening at Phe408 residue at 0.5 mM by 1H-15N HSQC spectra analysis; procedure, shortened: as §4
[17] = target: T1, Transcriptional enhancer factor TEF-3; assay: Binding affinity to acylated N-terminal His6-tagged human TEAD4 (217 to 434 residues) expressed in Escherichia coli BL21-CodonPlus (DE3)-RIPL cells assessed as covalent adduct formation at 8 equiv after 1 hr by ESI-MS spectrophotometric analysis; procedure, shortened: as §5
[18] = target: T1, Transcriptional enhancer factor TEF-3; assay: as §1, with “to” for “to nonacylated”; settings: time 70.0 min; procedure, shortened: as §2

In the case of `O=c1cc(CO)oc(C(Nc2ccccc2)c2ccccc2)c1O` (stereo not drawn), the IC50 [1] is reported as 0.07 µM, the IC50 [2] is reported as 2.3 µM and the inhibition (Mus musculus [3]) is reported as “inactive”. The ΔTm [4] was 3.3 °C, the IC50 [5] was 0.2 µM and the IC50 [6] was 2.6 µM. The inhibition (Mus musculus [7]) was “inactive”, the Tm [8] was 36 °C and the Activity [9] was “Active”. The Ratio [10] was 4, the Ratio [11] was 8.3 and the inhibition [12] was 90%. For the same molecule, the Activity [13] was “Active”, the inhibition [14] was > 50% and the Ki [15] was 2.6 µM. For the same molecule, the Activity [16] was “Active”, the Activity [17] was “inactive” and the inhibition [18] was “inactive”.
